The source of these data is ChEMBL document CHEMBL1131106, “Synthesis and characterization of heteroarotinoids demonstrate structure specificity relationships” (J Med Chem, 1998).

Assay [1] concerns the target T1, Retinoic acid receptor alpha (Homo sapiens, UniProt P10276).
T1 sequence (P10276 whole entry): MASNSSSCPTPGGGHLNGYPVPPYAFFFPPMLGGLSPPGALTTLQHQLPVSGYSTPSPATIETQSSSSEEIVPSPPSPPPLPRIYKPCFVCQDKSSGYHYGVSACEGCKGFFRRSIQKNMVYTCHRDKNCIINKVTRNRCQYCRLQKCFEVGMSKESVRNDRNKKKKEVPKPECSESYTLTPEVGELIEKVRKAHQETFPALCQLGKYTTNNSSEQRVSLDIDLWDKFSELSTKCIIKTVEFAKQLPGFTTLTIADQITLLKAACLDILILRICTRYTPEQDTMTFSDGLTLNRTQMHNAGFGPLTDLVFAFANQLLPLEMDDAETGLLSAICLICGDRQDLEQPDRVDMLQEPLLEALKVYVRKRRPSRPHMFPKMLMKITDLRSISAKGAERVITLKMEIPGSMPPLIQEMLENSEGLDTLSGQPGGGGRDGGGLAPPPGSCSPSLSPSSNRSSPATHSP
The assay can be described thus: Transcriptional activation in CV-1 cells expressing RAR-alpha receptor. It is filed as cell-based. A digest of the protocol:
(§1)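 CV-1 cells co-transfected by calcium phosphate with receptor expression plasmid, luciferase reporter MTV-TREp-LUC (two TRE-palindromic copies; RAR assays), β-galactosidase internal control plasmid and pGEM carrier. Incubated 40 h with or without various retinoid concentrations. Luciferase read in extracts, normalized to β-galactosidase. Triplicate. Activity normalized to 9-cis-retinoic acid; EC50 = concentration giving 50% maximal response.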

Assay [2] concerns the target T2, Retinoic acid receptor beta (Homo sapiens, UniProt P10826).
T2 sequence (P10826 whole entry): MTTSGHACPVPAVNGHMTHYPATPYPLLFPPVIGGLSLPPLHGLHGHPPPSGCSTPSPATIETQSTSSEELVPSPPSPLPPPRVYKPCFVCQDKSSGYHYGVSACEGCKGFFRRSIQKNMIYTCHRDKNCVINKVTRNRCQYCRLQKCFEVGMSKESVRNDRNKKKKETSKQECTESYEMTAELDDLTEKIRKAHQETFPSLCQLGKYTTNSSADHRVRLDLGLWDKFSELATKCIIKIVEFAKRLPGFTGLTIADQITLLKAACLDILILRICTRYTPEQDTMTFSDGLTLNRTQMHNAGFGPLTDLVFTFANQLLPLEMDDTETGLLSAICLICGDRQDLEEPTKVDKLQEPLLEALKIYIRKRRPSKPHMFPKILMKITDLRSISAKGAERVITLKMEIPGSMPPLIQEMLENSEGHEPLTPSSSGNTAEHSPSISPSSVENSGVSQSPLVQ
Kind of assay: Transcriptional activation in CV-1 cells expressing RAR-beta receptor. It is filed as cell-based. A digest of the protocol:
as §1

Assay [3] has as its target T3, Retinoic acid receptor RXR-alpha (Homo sapiens, UniProt P19793).
T3 sequence (P19793 whole entry): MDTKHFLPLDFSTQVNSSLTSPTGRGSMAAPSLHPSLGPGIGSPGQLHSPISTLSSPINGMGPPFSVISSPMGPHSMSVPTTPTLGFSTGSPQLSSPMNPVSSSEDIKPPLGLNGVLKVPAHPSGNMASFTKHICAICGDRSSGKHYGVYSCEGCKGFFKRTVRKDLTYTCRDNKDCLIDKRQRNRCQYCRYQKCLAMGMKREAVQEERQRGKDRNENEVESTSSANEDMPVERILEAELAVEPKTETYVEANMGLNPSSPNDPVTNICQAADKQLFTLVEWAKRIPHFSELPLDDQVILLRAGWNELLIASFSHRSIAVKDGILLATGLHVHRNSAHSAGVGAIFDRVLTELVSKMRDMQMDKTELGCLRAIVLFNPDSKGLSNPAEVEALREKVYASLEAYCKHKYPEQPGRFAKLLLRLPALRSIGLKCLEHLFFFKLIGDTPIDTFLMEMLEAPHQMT
The assay can be described thus: Transcriptional activation in CV-1 cells expressing RXR-alpha receptor.

For assay [4], the target named is T4, Retinoic acid receptor gamma (Homo sapiens, UniProt P13631).
T4 sequence (P13631 whole entry): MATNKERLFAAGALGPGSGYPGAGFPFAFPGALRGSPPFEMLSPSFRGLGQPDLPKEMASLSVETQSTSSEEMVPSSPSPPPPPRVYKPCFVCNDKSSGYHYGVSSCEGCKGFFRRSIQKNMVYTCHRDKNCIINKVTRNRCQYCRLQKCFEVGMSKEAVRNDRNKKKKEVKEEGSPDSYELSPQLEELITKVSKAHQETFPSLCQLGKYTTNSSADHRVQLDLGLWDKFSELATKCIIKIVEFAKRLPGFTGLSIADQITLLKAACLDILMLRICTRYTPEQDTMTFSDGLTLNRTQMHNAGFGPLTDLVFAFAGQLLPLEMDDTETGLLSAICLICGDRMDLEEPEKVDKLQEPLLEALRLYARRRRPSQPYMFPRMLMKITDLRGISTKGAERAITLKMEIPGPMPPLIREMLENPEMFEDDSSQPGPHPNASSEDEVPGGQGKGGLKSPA
Kind of assay: Transcriptional activation in CV-1 cells expressing RAR-gamma receptor. It is filed as cell-based. A digest of the protocol: as §1

The target of assay [5] is T3, Retinoic acid receptor RXR-alpha. Kind of assay: Transcriptional activation in CV-1 cells expressing RXR-alpha receptor;not active.
The target of assay [6] is T1, Retinoic acid receptor alpha. The assay can be described thus: Transcriptional activation in CV-1 cells expressing RAR-alpha receptor; Not active. It is filed as cell-based. A digest of the protocol: as §1

For orientation: EC50 means the midpoint of the concentration-response curve. A lower EC50 goes with higher potency in that assay. As to `CC(/C=C/C=C(\C)c1ccc2c(c1)C(C)(C)CS2)=C\C(=O)O`, the EC50 is 1000 nM in assay [1], 1200 nM in assay [2], 2600 nM in assay [3] and 8 nM in assay [4].
As for `C/C(=C\c1ccc(C(=O)O)cc1)c1ccc2c(c1)C(C)(C)CO2`, the 50% effective concentration (EC50) is 2300 nM in assay [1], 320 nM in assay [2], “Not Active” in assay [5] and 460 nM in assay [4].
With `C/C(=C\c1ccc(C(=O)O)cc1)c1ccc2c(c1)C(C)(C)CS2`, the half-maximal effective concentration (EC50) in assay [1] was 420 nM; in assay [2] it was 18 nM; in assay [5], “Not Active”; in assay [4], 30 nM.
For `C/C(=C\c1ccc(C(=O)O)cc1)c1ccc2c(c1)C(C)(C)CCO2`, in that order: 1100 nM, 190 nM, “Not Active” and 200 nM.
On to `CC(/C=C/C=C(\C)c1ccc2c(c1)C(C)(C)CCO2)=C\C(=O)O`, for which the EC50 in assay [1] came to 740 nM; in assay [2] it was 72 nM; in assay [3], 2800 nM; in assay [4], 39 nM.
Consider `COC(=O)c1ccc(/C=C(\C)c2ccc3c(c2)C(C)(C)CCS3)cc1`, for which the EC50 was 620 nM in assay [1], 110 nM in assay [2], “Not Active” in assay [5] and 84 nM in assay [4].
In the case of `COC(=O)c1ccc(/C=C(\C)c2ccc3c(c2)C(C)(C)CO3)cc1`, the half-maximal effective concentration (EC50) is 430 nM in assay [2], “Not Active” in assay [6], “Not Active” in assay [5] and 400 nM in assay [4].
Turning to `COC(=O)c1ccc(/C=C(\C)c2ccc3c(c2)C(C)(C)CCO3)cc1`, the EC50 is 1100 nM in assay [1], 140 nM in assay [2], “Not Active” in assay [5] and 330 nM in assay [4].
Consider `CC(/C=C/C=C(\C)c1ccc2c(c1)C(C)(C)CCS2)=C\C(=O)O`, for which the EC50 in assay [1] was found to be 1400 nM; in assay [2], 43 nM; in assay [3] it was 2700 nM; in assay [4], 12 nM.
Consider `CC(/C=C/C=C(\C)c1ccc2c(c1)C(C)(C)CO2)=C\C(=O)O`, for which the concentration for a half-maximal effect (EC50) was determined as 800 nM in assay [1], 770 nM in assay [2], 2800 nM in assay [3] and 230 nM in assay [4].
